Data reported in ChEMBL document CHEMBL1138626, “Synthesis and biological evaluation of reversible inhibitors of IdeS, a bacterial cysteine protease and virulence determinant” (Bioorg Med Chem, 2009).
The source made the active and inactive calls. The calls are words filed in the database; no cut-off is given here.

System: Streptococcus pyogenes
Assay: Inhibition of Streptococcus pyogenes IdeS assessed as blockade of enzyme-mediated degradation of human polyclonal immunoglobulin G by SDS-PAGE method
Outline: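 IdeS expressed in E. coli and purified, diluted in PBS pH 7.4 (1 mg/mL), preincubated 30 min at room temperature in the dark with compound in DMSO (10 mg/mL stock, 100× excess). Human polyclonal IgG (1 mg/mL in PBS) then added, 1 h at 37 °C. Samples boiled in reducing SDS sample buffer (4% SDS, 5% 2-mercaptoethanol), cleavage read on 4–20% SDS–PAGE.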

SMILES | Activity
Cc1ccc(S(=O)(=O)N[C@H](CO)C(C)C)cc1 | inactive
Cc1ccc(S(=O)(=O)N[C@H](CO)CCCCN)cc1 | inactive
Cc1ccc(S(=O)(=O)N[C@@H](CCCCN)C(=O)CCl)cc1 | Active
Cc1ccc(S(=O)(=O)N[C@@H](CCCCNC(=O)OC(C)(C)C)CN=[N+]=[N-])cc1 | inactive
Cc1ccc(S(=O)(=O)N2C[C@@H]2C(C)C)cc1 (stereo partly drawn) | inactive
CCCC[C@@H](CC#N)NS(=O)(=O)c1ccc(C)cc1 | Active
CCCC[C@@H](CN=[N+]=[N-])NS(=O)(=O)c1ccc(C)cc1 | Active
Cc1ccc(S(=O)(=O)N[C@H](CC=O)CCCCNC(=O)OC(C)(C)C)cc1 | Active
Cc1ccc(S(=O)(=O)NC(CC=O)C(C)C)cc1 (single isomer, unassigned) | Active
CCCC[C@H]1CN1S(=O)(=O)c1ccc(C)cc1 (stereo partly drawn) | inactive
Cc1ccc(S(=O)(=O)N[C@@H](CCCCN)CN=[N+]=[N-])cc1 | inactive
Cc1ccc(S(=O)(=O)N[C@H](CN=[N+]=[N-])C(C)C)cc1 | Active
CCCC[C@@H](CO)NS(=O)(=O)c1ccc(C)cc1 | inactive
Cc1ccc(S(=O)(=O)N[C@H](CO)CCCCNC(=O)OC(C)(C)C)cc1 | inactive

Second part, the compound after the results:

Activity | SMILES
inactive | Cc1ccc(S(=O)(=O)N[C@H](COS(=O)(=O)c2ccc(C)cc2)Cc2ccccc2)cc1
Active | Cc1ccc(S(=O)(=O)N[C@H](CN=[N+]=[N-])Cc2ccccc2)cc1
Active | Cc1ccc(S(=O)(=O)N[C@H](CC=O)Cc2ccccc2)cc1
inactive | Cc1ccc(S(=O)(=O)N[C@H](CO)Cc2ccccc2)cc1
Active | Cc1ccc(S(=O)(=O)N[C@@H](Cc2ccccc2)C(=O)CCl)cc1
inactive | Cc1ccc(S(=O)(=O)N[C@H](COS(=O)(=O)c2ccc(C)cc2)C(C)C)cc1
inactive | Cc1ccc(S(=O)(=O)N[C@@H](CCCCNC(=O)OC(C)(C)C)COS(=O)(=O)c2ccc(C)cc2)cc1
inactive | CCCC[C@@H](COS(=O)(=O)c1ccc(C)cc1)NS(=O)(=O)c1ccc(C)cc1
Active | CCCC[C@@H](CC=O)NS(=O)(=O)c1ccc(C)cc1
